High-throughput results (PubChem BioAssay)
Compounds with a hit are over-represented: about 27% of the library has one in this group of screens.
CYP2C9 activ: increases human cytochrome P450 2C9 activity. P11712. recombinant CYP2C9, luciferin-H conversion, luminescence; stronger effect = higher value; factor 1 = untreated enzyme, 0 = blocked. activation factor at 5 µM. 96,000 compounds, 1.4% hits. AID 1024;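 active = activation factor of 2 or more for CYP2C9 at a 5 µM dose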
Cav3 T inh: inhibitors of human Cav3.2 T-type calcium channel; Cav3.2-expressing cells, Fluo-4 calcium fluorescence FDSS; stronger effect = lower value; B-score at 10 µM; 100,000 compounds, 4% hits; AID 449739;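 active = single-dose well whose peak fluorescence ratio is a statistical outlier from its plate by either plate-standardised score or position-corrected B-score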
CYP2C19 inh: blocks human cytochrome P450 2C19 | P33261 | CYP2C19 Supersomes, luciferin-H EGE luminescence, 30 min | inhibition, % at 5 µM | 96,000 compounds, 21% hits;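 active = CYP2C19 inhibition above a set limit at 5 µM in the primary screen, cut at about 50% in these data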
CYP2C9 inhib: inhibitors of human CYP2C9; CYP2C9 Supersomes, luciferin-H conversion, luminescence; inhibition, % at 5 µM; 96,000 compounds, 20% hits; AID 777;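 active = blocking of liver enzyme CYP2C9 beyond about 50% at 5 µM, limit read from the data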
HIV Rev-RRE inh: HIV Rev-RRE protein-RNA interaction inhibition; P05866; Rev peptide-RRE RNA binding, FRET; inhibition, % at 8 µM; 97,000 compounds, 0.79% hits; AID 704;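 active = inhibition above the screen-wide mean plus 3 SD, cut at about 35% in these data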
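Assay system: labelled RRE RNA duplex and labelled Rev peptide / Medium: HEPES pH 7.5 salt buffer with EDTA / Reagent: labelled Rev peptide / Schedule: 5 + 15 min at 25 °C / Signal: FRET, excitation 480 nm, emission 540 nm donor and 671 nm acceptor / Benchmarks: DMSO and neomycin B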
CYP2C19 activ: cytochrome P450 2C19 (human) activation; recombinant CYP2C19, luciferin-H EGE luminescence; stronger effect = higher value; 0 = fully inhibited enzyme, 1 = untreated enzyme; activation factor at 5 µM; 96,000 tested, under 10 active; AID 1025;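 active = activation factor of at least 2 at 5 µM in the primary screen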
Each line names hits and unclear results; the compound was inactive in the other large screens.

C=CCN1C(=NC(=O)CCC)SC2CS(=O)(=O)CC21 (stereo unspecified)	none
CCC1CCCCN1C(=O)CSc1nnc(CNC(=O)COc2ccc(Cl)cc2)o1 (stereo unspecified)	CYP2C9 inhib 62
CCC1=CC(c2ccccc2)n2ncnc2N1 (stereo unspecified)	none (no result: CYP2C9 activ, CYP2C19 inh, CYP2C9 inhib, HIV Rev-RRE inh, CYP2C19 activ)
CNC(=O)CSCc1cnn(-c2ccccc2)c1-n1cccc1	CYP2C19 inh 76
CCn1c(C)[n+](CC(O)COCC2CC=CCC2)c2ccccc21 (stereo unspecified)	none
CCCCN1C(=O)C2(NNc3ccccc3O2)c2ccccc21 (stereo unspecified)	HIV Rev-RRE inh 73
COc1ccc(C(=O)/C=C/Nc2cc(C)on2)c(OC)c1	none
COC(=O)c1cccc(NC(=O)CSc2nc3cccnc3n2C)c1	CYP2C19 inh 68, CYP2C9 inhib 59
CC1CC(C)CN(CC(=O)N2CCc3[nH]c4ccccc4c3C2)C1 (stereo unspecified)	CYP2C19 inh 65.5
Cc1cccc(N2CCN(CCNC(=O)c3cc4c(s3)CS(=O)(=O)C4)CC2)c1C	CYP2C9 inhib 53
COc1cccc(C2CC(c3ccccc3Cl)Nc3nc(N)nn32)c1 (stereo unspecified)	none (no result: CYP2C9 activ, CYP2C19 inh, CYP2C9 inhib, CYP2C19 activ)
CC(C)(C)c1cc(CN2CCCC(O)C2)c(O)c(C(C)(C)C)c1 (stereo unspecified)	none
Cc1noc(C(=O)N2CC3(C)CC2CC(C)(C)C3)c1Cl (stereo unspecified)	CYP2C19 inh 82
CCC(C)NS(=O)(=O)c1ccc(NC(=O)c2c(-c3ccccc3)noc2C)cc1 (stereo unspecified)	CYP2C19 inh 86.1, CYP2C9 inhib 61.6
COC(=O)c1c(C)c2c(C)cc3ccccn3c-2c1C(=O)OC	HIV Rev-RRE inh 46
NC(=O)[C@H]1CC2(CC(c3cccc(NC(=O)COc4ccc(Cl)cc4)c3)=NO2)CN1C(=O)c1ccc(Cl)cc1 (stereo partly specified)	none (no result: CYP2C9 activ, CYP2C19 inh, CYP2C9 inhib, HIV Rev-RRE inh, CYP2C19 activ)
COc1ccc2c(c1)c(C(=O)N1CCN(C)CC1)c(C)n2-c1ccccc1	none
CCN(CC(=O)Nc1c(C(=O)OC)[nH]c2ccc(Cl)cc12)c1ccc2c(c1)OCO2	CYP2C19 inh 88, CYP2C9 inhib 97
COc1ccc(Nc2nc(N)nc(C(F)(F)F)n2)c(OC)c1	none
CN(C)c1nc(NS(=O)(=O)c2ccc(Cl)cc2)nc(N(C)C)n1	none
O=C(COc1ccc(F)cc1)Nc1nccs1	none (no result: CYP2C9 activ, CYP2C19 inh, CYP2C9 inhib, CYP2C19 activ)
CN(C)c1ccc(N=c2sc3ccccc3n2C)cc1	CYP2C19 inh 98, CYP2C9 inhib 77
COc1ccc2nc3oc(C(=O)N4CCN(c5ccccc5F)CC4)cc3cc2c1	none
Cc1ccc(C(=O)NNC(=S)NC(=O)c2ccc(Cl)cc2)cc1	Cav3 T inh -4.2, CYP2C9 inhib 87
CCn1nc(C)c(C(=O)Nc2cc(Oc3ccc(Cl)cc3)cc([N+](=O)[O-])c2)c1C	none
Cc1ccc2cc(C#N)c(NCCNC(=O)C3CC3)nc2c1C	CYP2C9 inhib 64.3 (no result: Cav3 T inh)
COc1ccc(S(=O)(=O)N[C@@H](Cc2ccc(Cl)cc2)C(=O)N2CC[C@@]3(O)CCCC[C@H]3C2)cc1	none
Brc1ccc(OCCOCCOc2cccc3cccnc23)cc1	none (no result: CYP2C9 activ, Cav3 T inh, CYP2C19 inh, CYP2C9 inhib, CYP2C19 activ)
CC(C)c1ccc(NC(=O)C2CCCN(S(=O)(=O)c3cnc[nH]3)C2)cc1 (stereo unspecified)	CYP2C19 inh 61.6, CYP2C9 inhib 62.3
COCCn1c(C)cc(C(=O)COC(=O)c2ccc(N3CCCC3=O)cc2)c1C	none
CCOc1ccc(Br)cc1/C=N/NC(=O)c1ccncc1	CYP2C19 inh 91, CYP2C9 inhib 83
CCC/C(O)=C1\C(=O)CCCC1=NCCCCCC(=O)O	none
Cc1noc(C)c1COC(=O)C1(c2cccc(F)c2)CCCC1	Cav3 T inh -5.01, CYP2C9 inhib 55.8 (no result: HIV Rev-RRE inh)
O=C(CSc1nc2ccccc2o1)N1CCN(C(=O)c2ccco2)CC1	none
CCn1cc(C(=O)Nc2ccc(-n3cnnn3)c(OC)c2)c(=O)c2ccc(C)nc21	none
COCC(=O)n1nc(NCc2ccc(OC)cc2)nc1NCc1ccc(OC)cc1	Cav3 T inh -8.9
COCc1cc(C)nc(SCC(=O)c2ccc(O)c(O)c2)c1C#N	none
CCOCCn1c(CCCO)nc2ccccc21	none
Cc1cc(C)c(S(C)(=O)=O)c(S(=O)c2ccc(Cl)cc2)n1 (stereo unspecified)	CYP2C9 inhib 57.6
CCOC(=O)Cc1csc(NS(=O)(=O)c2ccc3c4c(cccc24)C(=O)N3CC)n1	CYP2C9 inhib 95 (no result: HIV Rev-RRE inh)
CCOC(=O)c1c(C)oc2c1c(C(c1cccnc1)N1CCOCC1)c(O)c1ccccc12 (stereo unspecified)	CYP2C9 inhib 64.4
Cn1nnnc1SCc1nc2ccccc2[nH]1	none
COc1ccc(C(OC(=O)c2c(C)noc2C)C(=O)NC2CCCC2)cc1 (stereo unspecified)	CYP2C19 inh 50, CYP2C9 inhib 80
CCC(CC)COC(=O)C(C#N)c1nc2ccccc2nc1N1CCOCC1 (stereo unspecified)	CYP2C19 inh 56
CC(C)(C)NC(=O)CSc1nnc(-c2ccncc2)n1Cc1ccccc1	CYP2C19 inh 80, CYP2C9 inhib 50
c1cncc(C(c2nnnn2C2CCCC2)N2CCN(Cc3ccc4c(c3)OCO4)CC2)c1 (stereo unspecified)	none
COc1ccc(C(c2nnnn2C(C)(C)C)N2CCN(c3nc4ccccc4s3)CC2)cc1 (stereo unspecified)	Cav3 T inh -5.26, CYP2C9 inhib 63.2 (no result: HIV Rev-RRE inh)
CCCCNC(=S)Nc1ccccc1F	none
NC(=O)c1nsc(C(=O)N(CC(=O)NCc2ccc3c(c2)OCO3)C2CCCCC2)c1N	CYP2C19 inh 86
COc1ccccc1N(CC(=O)Nc1ccccc1C(=O)NCC(C)C)S(C)(=O)=O	CYP2C9 inhib 77.1
Clc1ccc(OCCSc2nnnn2C2CCCCC2)cc1	none
COc1ccc(-c2nc(C)ncc2-c2csc(C)n2)c(O)c1	CYP2C19 inh 54.3
CC(C)CCSc1nc(N2CCOCC2)c2c(c1C#N)CC(C)(C)OC2	Cav3 T inh -3.8, CYP2C19 inh 63, CYP2C9 inhib 98
CCOC(=O)c1cnn2c(C(F)(F)F)cc(-c3cn(C)nc3C)nc12	CYP2C19 inh 57, CYP2C9 inhib 85
O=C(Cn1c(-c2cncs2)nc2ccccc21)NCCc1ccccc1	CYP2C19 inh 91, CYP2C9 inhib 53
CN(c1ccc(C(=O)N2CCOCC2)cc1[N+](=O)[O-])C1CCCCC1	none
Nc1ncn(C23CC4CC(CC(C4)C2)C3)n1	none
CS(=O)(=O)N1CCN(c2ccccc2NC(=O)Cc2ccc(Cl)cc2)CC1	none
Cc1ccc(-n2nc(C(=O)N/N=C/c3cccc(C(F)(F)F)c3)c3ccccc3c2=O)cc1C	none
O=C(NCc1ccccc1)c1ccc(COCC(F)(F)F)o1	CYP2C19 inh 85
CCOc1ccc(N(CC(=O)NC2CCCC2)C(=O)CSc2nnc(COc3ccccc3)o2)cc1	Cav3 T inh -5.37, CYP2C9 inhib 57.8
Cc1ccc(C(=O)CC2SC(N)=NC2=O)cc1 (stereo unspecified)	none
O=C(CSc1nnc(Cc2ccccc2)o1)NC1CC2CCC1C2 (stereo unspecified)	CYP2C19 inh 51.9
CC12CN3CC(C)(CN(C1)C3c1ccc(Br)cc1)C2 (stereo unspecified)	none (no result: Cav3 T inh)
